Source: PubChem BioAssay
RGS4 block – RGS4 inhibitors, primary screen, cell-based, HEK293 M3R inducible RGS4, calcium flux; Fluo-4 calcium flux; stronger effect = higher value; triggered by carbachol at its EC20; B-score at 10 µM; 310,000 compounds, 0.45% hits; Regulator of G-protein signaling 4 (Homo sapiens), P49798; AID 463165, 2010;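 active = B-score, a plate-corrected calcium signal, over three deviations above library mean, with baseline fluorescence within five deviations of library mean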;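 note: RGS4 expression induced by doxycycline in cells with stable M3 receptor; B-score is computed from the integrated fluorescence ratio over baseline after carbachol; higher B-score means a larger calcium signal and so more RGS4 inhibition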
Target sequence (P49798 whole entry, looked up): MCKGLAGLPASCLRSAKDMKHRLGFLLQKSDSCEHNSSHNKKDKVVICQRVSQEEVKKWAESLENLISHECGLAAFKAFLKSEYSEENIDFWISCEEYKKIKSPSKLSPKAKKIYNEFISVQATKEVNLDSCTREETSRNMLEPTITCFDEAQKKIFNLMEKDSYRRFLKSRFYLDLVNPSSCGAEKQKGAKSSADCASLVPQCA
MrgX1 ag – agonists of human MrgX1 receptor, primary screen, HEK293 cells, Fluo-4 calcium flux. Mas-related G-protein coupled receptor member X1 (Homo sapiens), Q96LB2. Fluo-4 calcium fluorescence, agonist mode; stronger effect = higher value. B-score at 10 µM. 310,000 compounds, 0.44% hits. AID 588627, 2011;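 active = calcium response B-score plate-corrected fluorescence ratio at least 3 library SD, with starting fluorescence B-score inside 5 SD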
Target sequence (Q96LB2 whole entry, looked up): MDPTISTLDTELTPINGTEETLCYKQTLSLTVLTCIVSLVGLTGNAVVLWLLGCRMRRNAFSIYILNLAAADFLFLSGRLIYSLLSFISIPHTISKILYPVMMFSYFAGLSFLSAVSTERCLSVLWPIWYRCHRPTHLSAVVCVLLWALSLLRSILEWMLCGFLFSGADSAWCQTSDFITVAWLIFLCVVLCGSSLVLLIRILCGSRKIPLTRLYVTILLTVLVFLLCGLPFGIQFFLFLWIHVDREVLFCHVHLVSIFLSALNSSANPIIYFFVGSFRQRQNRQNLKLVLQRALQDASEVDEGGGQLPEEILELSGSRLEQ
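System: HEK293 cells stably expressing human MrgX1 receptor; Dosing: test compound in the initial addition of three; Schedule: overnight plating, then 30 min 37 °C plus 30 min room-temperature dye loading; Detection: kinetic calcium dye fluorescence, Fluo-4 NW; Controls: per-plate positive and negative controls for Z′ factor.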
MrgX1 antag – antagonists of human MrgX1 receptor, primary screen, HEK293 cells, Fluo-4 calcium flux. Mas-related G-protein coupled receptor member X1 (Homo sapiens), Q96LB2. BAM8-22 antagonism; stronger effect = lower value. B-score at 10 µM. 310,000 compounds, 1.3% hits. AID 588676, 2011;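 active = calcium-response B-score plate-corrected more than 3 library SD below zero, starting fluorescence within 5 deviations, no agonist response on first addition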;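 note: peak minus trough fluorescence over baseline after final BAM8-22 challenge near maximal dose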
MrgX1 PAM – positive allosteric modulators of MrgX1, primary screen, HEK293 cells, Fluo-4 calcium flux | Mas-related G-protein coupled receptor member X1 (Homo sapiens), Q96LB2 | FDSS; stronger effect = higher value | B-score at 10 µM | 310,000 compounds, 0.63% hits | AID 588675, 2011;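 active = plate-corrected calcium response at least 3 library SD above typical, normal starting fluorescence, not activating the receptor alone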;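 note: compound read alongside a low EC10 to EC30 dose of BAM8-22 agonist; peak minus trough fluorescence over baseline measured at the second addition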
RGS4 pot – RGS4 potentiators or activators, primary screen, cell-based, HEK293 M3R inducible RGS4, calcium flux; carbachol calcium flux Fluo4; stronger effect = lower value; B-score at 10 µM; 310,000 compounds, 0.92% hits; AID 463111, 2010;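 active = B-score of the integrated calcium signal more than 4 SD below the library mean, with starting fluorescence not abnormally high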;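 note: negative B-score means reduced calcium response which marks RGS4 activation or potentiation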
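Material: Inducible-RGS4 HEK293 cells carrying M3 receptor; also added: carbachol at ECmax as muscarinic agonist stimulus; incubation: compound preincubation 20 min at room temperature before agonist; signal: Fluo4-AM (2 µM) calcium-flux fluorescence, kinetic read; measure: integrated calcium ratio converted to B score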
RGS4 inh valid – enhanced carbachol calcium response, M3R/RGS4 cells, RGS4 inhibitor project, cell-based, validation screen, HEK293 M3R/RGS4, calcium flux; shares compounds with RGS4 block; carbachol calcium Fluo-4 fluorescence; carbachol added at its EC20; 0 = buffer wells, 100 = carbachol control; calcium response, % at 10 µM; 1,700 compounds, 65% hits;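 active = duplicate-averaged calcium response above the buffer-only control mean plus 5 SD of those controls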;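 note: integrated fluorescence ratio F max minus min over baseline F0; higher response in RGS4-induced cells means RGS4 inhibition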
M3R Ca ctr – carbachol calcium response in non-induced M3R cells, confirmation, counter-screen for RGS4 inhibitor project, cell-based, HEK293 M3R; activity (percent), % at 10 µM; shares compounds with RGS4 block; 1,900 compounds, 20% hits; AID 493000, 2010; carbachol calcium Fluo-4; submaximal (EC20) carbachol stimulus; buffer wells 0%, carbachol control wells 100%; call rule not given here;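 note: RGS4 induction absent so cells express M3R without RGS4; higher means more calcium signal and flags a non-specific hit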
M3R basal Ca ctr – signal in non-induced cells without carbachol, RGS4 inhibitor counter-screen. shares compounds with RGS4 block. HEK293 M3R/RGS4 non-induced, Fluo-4 calcium, no carbachol; normalised: buffer wells 0%, carbachol wells 100%. calcium response (agonist-mode artifact), % at 10 µM. 1,900 compounds, 22% hits. AID 493001;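 active = duplicate-averaged calcium rise in uninduced cells above buffer wells' mean plus 5 SD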
Large screens that a line does not name were inactive (follow-up assays come after a bar, where shown). Most compounds without a hit are left out; they make up all but 3.5% or so of the library.

O=C1ON=C(c2ccccc2)/C1=C/c1ccc(O)cc1	RGS4 block 11.1 | RGS4 inh valid 23.5% | M3R Ca ctr inactive | M3R basal Ca ctr 22.5%
CC(=O)Nc1ccc2c(c1)nc(CCNC(=O)c1ccco1)n2C	none | RGS4 inh valid inactive | M3R Ca ctr inactive | M3R basal Ca ctr inactive
Cc1ccc(NC(=O)CNC(=O)Cn2cnc3sc(C)c(C)c3c2=O)cc1F	RGS4 block 6.9 | RGS4 inh valid 19% | M3R Ca ctr 48% | M3R basal Ca ctr inactive
C#CCOCCOCCOCCNc1nc(N2CCN(C(=O)CCCCCCCCCCNC(=O)[C@H](CCCCN)n3cc(CCO)nn3)CC2)nc(N2CCN(C(=O)CCCCCCCCCCNC(=O)[C@H](CCCCN)n3cc(CCO)nn3)CC2)n1	none (no result: RGS4 block, RGS4 pot)
COc1ccc(Cl)cc1NC(=O)c1cc(-c2ccccc2O)n[nH]1	RGS4 block 5.49 | RGS4 inh valid 5.0% | M3R Ca ctr inactive | M3R basal Ca ctr inactive
O=C(NCC1OCCCN1S(=O)(=O)c1ccc(F)cc1)C(=O)NC1CCCC1 (stereo not given)	none | RGS4 inh valid inactive | M3R Ca ctr inactive | M3R basal Ca ctr inactive
O=C(N/N=C/c1cc(Cl)cc([N+](=O)[O-])c1O)NC12CC3CC(CC(C3)C1)C2	RGS4 block 9.14 | RGS4 inh valid 11.5% | M3R Ca ctr inactive | M3R basal Ca ctr inactive
O=C(O)CN1C(=O)/C(=C\C(Br)=C\c2ccccc2)SC1=S	RGS4 block 12 | RGS4 inh valid 54% | M3R Ca ctr inactive | M3R basal Ca ctr inactive
C#Cc1cccc(C(=O)N2CCCC(Nc3cccc(F)c3)C2)c1 (stereo not given)	none
C=C1C(=O)O[C@@H]2[C@H]1[C@@H](OC(=O)/C(C)=C/C)C/C(C)=C\C(=O)/C=C(\C)[C@@H]2O	none | M3R Ca ctr inactive | M3R basal Ca ctr inactive
CNC(=O)c1cc2cc(OC)ccc2oc1=O	none
Nc1cc(S(=O)(=O)N2CCCCC2)ccc1Oc1ccccc1	none
COc1cc(/C=C(\C#N)c2ccccn2)ccc1OCc1ccccc1Cl	none (no result: RGS4 block, RGS4 pot)
CCc1nnc(NS(=O)(=O)c2ccc(N=Cc3c(C)[nH]n(-c4cccc(Cl)c4)c3=O)cc2)s1	none
O=C(CCSc1ccccn1)c1ccccc1	RGS4 block 5.73 | RGS4 inh valid 5.0% | M3R Ca ctr 35.5% | M3R basal Ca ctr 18.5%
COc1cccc(/C=C/C(=O)c2ccc(C)c([N+](=O)[O-])c2)c1	RGS4 block 8.87, MrgX1 ag 32.1 | RGS4 inh valid inactive | M3R Ca ctr 39.5% | M3R basal Ca ctr inactive
CC(C)C(=O)N1CCN(c2nc(-c3ccc(Cl)cc3)cs2)CC1	RGS4 block 5.45 | RGS4 inh valid 18.0% | M3R Ca ctr inactive | M3R basal Ca ctr inactive
COC(=O)/C=c1\sc2ncnn2c1=O	RGS4 block 11.4 | RGS4 inh valid inactive | M3R Ca ctr inactive | M3R basal Ca ctr inactive
CC(C)c1ccccc1NC(=O)COC(=O)COc1ccccc1[N+](=O)[O-]	none
CCOC(=O)[C@@H]1[C@H]2COc3ccccc3[C@@H]2N2C(=O)N(c3cccc(F)c3)C(=O)[C@]12C	none | RGS4 inh valid inactive | M3R Ca ctr inactive | M3R basal Ca ctr inactive
CCOC(=O)[C@@H]1[C@H]2COc3ccccc3[C@H]2N2C(=O)N(c3ccc(F)cc3)C(=O)[C@]12C	none | RGS4 inh valid inactive | M3R Ca ctr inactive | M3R basal Ca ctr inactive
NC1=NC[C@@H](Cc2ccc(O)cc2)N1CCc1cccc2ccccc12	none
C[C@]12C(=O)N(c3cccc(F)c3)C(=O)N1[C@@H]1c3ccccc3OC[C@@H]1[C@H]2c1ccccc1	none | RGS4 inh valid inactive | M3R Ca ctr inactive | M3R basal Ca ctr inactive
COCCNC(=S)N(CCc1c(C)[nH]c2ccc(F)cc12)Cc1cccs1	none | RGS4 inh valid inactive | M3R Ca ctr inactive | M3R basal Ca ctr inactive
O=C(c1cc(-c2ccccc2)n[nH]1)N1CCc2c([nH]c3ccccc23)C1c1ccccn1 (stereo not given)	RGS4 block 7.34 | RGS4 inh valid 27.0% | M3R Ca ctr 30.5% | M3R basal Ca ctr inactive
CCOC(=O)[C@@H]1[C@H]2COc3ccccc3[C@@H]2N2C(=O)N(c3ccc(C(F)(F)F)cc3)C(=O)[C@]12C	none | RGS4 inh valid inactive | M3R Ca ctr inactive | M3R basal Ca ctr inactive
COc1ccc(CC(=O)O/N=C(\N)Cc2ccc(OC)cc2)cc1	none
CSc1ccc(/C=C/C(=O)c2c(O)cc(C)oc2=O)cc1	RGS4 block 6.1 | RGS4 inh valid 24% | M3R Ca ctr inactive | M3R basal Ca ctr 7.5%
O=C(Cc1c[nH]c2ccccc12)N/N=C/c1ccccc1O	none
COc1cccc(-c2cc3nc4c(c(N5CCC6(CC5)OCCO6)n3n2)CCC4)c1	none
CCOC(=O)[C@@H]1[C@H]2COc3ccccc3[C@H]2N2C(=O)N(c3ccc(Cl)cc3)C(=O)[C@]12C	none | RGS4 inh valid inactive | M3R Ca ctr inactive | M3R basal Ca ctr inactive
CCOC(=O)CC1C(=O)NCCN1S(=O)(=O)c1ccc(F)cc1 (stereo not given)	none
CC(=O)N1CC(=O)N=C1SCC(=O)Nc1nc(C)c(-c2ccccc2)s1	none | RGS4 inh valid inactive | M3R Ca ctr inactive | M3R basal Ca ctr inactive
Cc1ccc(CN(C)C(=O)c2cc(COc3ccc(F)cc3Cl)on2)o1	none
COc1ccc(Cn2c(=O)c3[nH]cnc3n(-c3ccccc3C)c2=O)cc1	RGS4 block 7.8 | RGS4 inh valid 15% | M3R Ca ctr 38% | M3R basal Ca ctr inactive
Oc1ccc(N=Nc2cccc(C(F)(F)F)c2)cc1C=Nc1ccc(N2CCOCC2)cc1	RGS4 block 9.69 | RGS4 inh valid 27.5% | M3R Ca ctr 46.5% | M3R basal Ca ctr inactive
COc1ccccc1C(=O)Nc1c(C(=O)N(CCN(C)C)Cc2ccco2)oc2ccccc12	none
Cc1ccc(-n2c(O)c(/C=C3/C(c4ccccc4)=Nc4ccccc43)c(=O)[nH]c2=O)cc1	RGS4 block 9.8, MrgX1 ag 29 | RGS4 inh valid 5.0% | M3R Ca ctr inactive | M3R basal Ca ctr 49%
O=C(Nc1ccc2nc3n(c(=O)c2c1)CCCCC3)c1c(F)ccc([N+](=O)[O-])c1F	RGS4 block 5.2, MrgX1 ag 37 | RGS4 inh valid 33% | M3R Ca ctr inactive | M3R basal Ca ctr 12%
